# Compound activity as filed in PubChem.
# EBI2 block – antagonists of human EBI2 receptor. AID 651636. inhibition, % at 5 µM. P32249. EBI2 beta-arrestin recruitment, luminescence, 7a,25-OHC stimulated. actives 0.81% (n = 360,000); in the data active means inhibition above about 38%;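 further: enzyme fragment complementation signal reports receptor beta-arrestin coupling in cells; 0% = agonist plus DMSO wells and 100% = wells without agonist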
# CCR6 antagonist – CCR6 (human) receptor antagonism | P51684 | CHO-K1 CCR6 PathHunter beta-arrestin, luminescence, CCL20-stimulated | inhibition, % at 20 µM | actives 0.49% (n = 340,000);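 active means compounds whose inhibition of the agonist-driven luminescence signal at 20 µM reaches about 50%, limit read from the data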;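 further: cells stimulated with CCL20 at 14 nM final; plate controls were DMSO with CCL20 for no effect and DMSO without agonist for full effect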
# APJ agonist – APJ receptor agonism. P35414. CHO-K1 APJ PathHunter beta-arrestin, luminescence; 0% DMSO wells, 100% apelin. activation, % at 20 µM. actives 0.11% (n = 330,000). AID 2520;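 active means activation more than six SD over the plate average, tested at 20 µM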;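 further: 0% = DMSO alone and 100% = apelin-13 at 10 nM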
#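 Assay system: CHO-K1 APJ beta-arrestin complementation cell line / Compound: single test compound dose, 20 µM final, 1% DMSO / Times: overnight seeding, 90 min compound at 25 °C, 1 h detection / Technique: beta-gal luminescence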
# APJ antagonist – blocks the human apelin receptor APJ. P35414. CHO-K1 APJ beta-arrestin complementation, luminescence. inhibition, % at 20 µM. actives 0.32% (n = 330,000). AID 2521;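 active means inhibition above about 40% at 20 µM, limit read from the data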;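 further: cells challenged with 10 nM apelin-13 agonist together with compound; plate controls were apelin-13 plus DMSO wells for no effect and DMSO wells lacking apelin-13 for full effect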
# CXCR6 block – inhibitors of human CXCR6 receptor; O00574; CHO-K1 PathHunter CXCR6 beta-arrestin, luminescence; inhibition, % at 20 µM; actives 0.36% (n = 360,000); in the data active means inhibition above about 34%, passing the limit was not always enough;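 further: antagonist mode with CXCL16 agonist at 10 nM final; 0% = 10 nM CXCL16 with DMSO and 100% = unstimulated wells without agonist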
# Target sequence (O00574 whole entry, looked up): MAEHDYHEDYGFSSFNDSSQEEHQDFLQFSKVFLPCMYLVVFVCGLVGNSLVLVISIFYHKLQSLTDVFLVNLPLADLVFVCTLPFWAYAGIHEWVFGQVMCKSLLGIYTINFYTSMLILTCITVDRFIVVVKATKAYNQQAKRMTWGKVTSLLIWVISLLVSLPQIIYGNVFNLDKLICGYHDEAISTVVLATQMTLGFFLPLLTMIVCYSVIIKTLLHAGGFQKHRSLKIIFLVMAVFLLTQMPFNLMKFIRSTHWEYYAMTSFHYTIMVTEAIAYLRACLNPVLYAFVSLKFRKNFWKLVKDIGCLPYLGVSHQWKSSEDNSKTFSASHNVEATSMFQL
# EBI2 conf – EBI2 (human) antagonism, single concentration confirmation; EBI2 beta-arrestin luminescence, 7a,25-OHC antagonism; inhibition, % at 5 µM; AID 651997; actives 29% (n = 2,400); shares compounds with EBI2 block;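 active means inhibition of at least 50%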
# EBI2 agonist – EBI2 agonism counter-screen | shares compounds with EBI2 block | EBI2-expressing cells, agonist mode, luminescence, 60 min; 0% vehicle, 100% 7α,25-dihydroxycholesterol control | activation, % at 5 µM | 2,400 tested, under 10 active | AID 652000;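 active means activation of at least 50%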
# bGal cs – beta-galactosidase inhibition counter-screen; shares compounds with EBI2 block; purified beta-galactosidase, luminescent Galacton Star, 15 min; inhibition, % at 5 µM; actives 1% (n = 2,400);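 active means replicate-average signal at least 3 plate SD below neutral wells, shown as high inhibition, flagging enzyme-inhibiting false positives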;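 further: 0% = DMSO wells with enzyme and 100% = wells lacking enzyme; higher means stronger loss of beta-gal luminescence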
# Numbers without * were called inactive; . = not tested or not shown. This is a sample that favours compounds with a hit; in the whole collection about 1.5% have one here.
SMILES,EBI2 block,CCR6 antagonist,APJ agonist,APJ antagonist,CXCR6 block,EBI2 conf,EBI2 agonist,bGal cs
Cc1ccc(CNC(=O)C2CCN(S(=O)(=O)c3ccc4c(c3)OCCCO4)CC2)cc1,79*,9,-1,6,3,67*,2,8
CC1(c2nnc(-c3ccc(Cl)cc3)o2)CC(c2c(Cl)cccc2Cl)=NO1 (centres undefined),52*,7,-6,8,-14,60*,0,-18
COc1cc(-c2nnc(COc3ccc4cc(Br)ccc4c3)o2)cc(OC)c1OC,56*,8,-1,15,3,14,1,1
Cc1cc(S(=O)(=O)N2CCCCC2)ccc1OCC(=O)N1CCOCC1,-8,3,4,-6,1,.,.,.
COc1ccc(-c2cc(C(=O)N3CCN(S(=O)(=O)c4ccc(C)cc4)CC3)[nH]n2)cc1,53*,3,1,2,0,49,-1,-13
CC(c1ccccc1)N(CCC(c1ccccc1)C1CCOC(C)(C)C1)C(=O)c1ccco1 (centres undefined),44*,30,2,-14,4,10,2,8
Cc1ccc(CN2CCC(c3cc(-c4ccc(Cl)cc4)n[nH]3)CC2)cc1,65*,21,2,-26,1,40,2,5
CCOC(=O)C1=C(COC(=O)/C=C/c2cc(OC)c(OC)c(OC)c2)NC(=O)NC1C (centres undefined),-16,-4,7,4,-4,.,.,.
CC(C)OC(=O)CSc1nnc(-c2ccc(O)cc2)n1Cc1ccccc1,-6,13,-8,-8,1,.,.,.
COc1cccc(CN2CCN(C(=O)c3ccc(-c4ccccc4)cc3)CC2)c1,78*,-5,-2,-7,13,45,1,9
CCC(Oc1ccccc1C)C(=O)N1CCCN(C)CC1 (centres undefined),-3,-8,3,8,-14,.,.,.
O=C1CCN(S(=O)(=O)c2cc(C(F)(F)F)ccc2Cl)CC1,-9,0,-2,6,4,.,.,.
COc1ccc(OCC(=O)Nc2ccc(S(=O)(=O)N3CCOCC3)cc2)cc1,-7,2,-1,-4,4,.,.,.
C[C@@H]1[C@H](c2ccccc2)Oc2ccc(Cl)cc2S(=O)(=O)N1CC1CCCN1C(=O)OC(C)(C)C (some centres undefined),27,6,.,.,1,.,.,.
O=C(O)C(Oc1ccc2ccccc2c1)c1ccccc1 (centres undefined),4,3,-3,-10,2,.,.,.
COc1cccc(C(=O)Nc2ccc3ccccc3c2)c1,13,3,2,7,-6,.,.,.
CS(=O)(=O)c1nc(-c2ccccc2)cc(-c2ccccc2)c1C#N,56*,5,0,-26,10,55*,0,9
COc1cc(NC(=O)c2ccc(-c3cccnc3)c3ccoc23)cc(OC)c1OC,-2,.,.,.,-5,.,.,.
CCC(C(=O)c1ccc2ncccc2c1)c1ccccc1 (centres undefined),61*,10,-4,10,-2,46,1,-3
COc1cccc(OCC(O)CN2CCN(c3ccc(Cl)cc3)CC2)c1 (centres undefined),13,3,-3,6,-5,.,.,.
C=CCNc1nnnc2c1sc1nc(N3CCOCC3)c3c(c12)CCCC3,52*,8,-4,5,-5,19,0,2
O=C(Nc1cccc(C(=O)N2CCOCC2)c1)c1ccccc1Cl,0,-9,3,-73,-2,.,.,.
COCCN1C(=O)c2cc(C(=O)Nc3cccc(F)c3)ccc2C1Nc1cccc(F)c1 (centres undefined),75*,2,3,0,0,39,0,-16
CCOC(=O)c1c(NC(=O)c2ccn(CC)n2)sc2c1CCC2,-3,12,-2,4,6,.,.,.
CCOC(=O)C1=CCN(S(=O)(=O)c2ccccc2Cl)C1c1cccc(Br)c1 (centres undefined),56*,.,.,.,3,20,0,5
SMILES,EBI2 block,CCR6 antagonist,APJ agonist,APJ antagonist,CXCR6 block,EBI2 conf,EBI2 agonist,bGal cs
COc1ccc(C(=O)N2CCN(C(=O)c3ccc(-c4ccccc4)cc3)CC2)cc1OC,81*,15,1,6,2,49,0,11
CC(C)N(C)c1ncnc2c1ncn2[C@H]1CN(Cc2ccc(F)cc2)C[C@@H](CO)O1,68*,.,.,.,3,63*,1,5
O=C(c1ccc(Cl)cc1)c1oc2ccccc2c1CS(=O)c1ccc(Cl)cc1 (centres undefined),52*,6,-6,14,6,51*,0,3
COc1ccc(NC(=O)/C(C#N)=C/c2c(C)nn(-c3ccc(F)cc3)c2Cl)cc1Cl,60*,19,3,-18,6,43,1,5
Cc1ccc(CNC(=O)C2CCN(S(=O)(=O)c3ccc4c(c3)CC(C)N4C(=O)C3CC3)CC2)cc1 (centres undefined),79*,9,22,-9,-7,45,1,3
COc1ccccc1N(CC(=O)Nc1cccc(C(F)(F)F)c1)S(C)(=O)=O,-3,12,-3,5,2,.,.,.
CCn1cc(C(=O)NCCC(=O)NCCCO)c(=O)c2cc3c(cc21)OCO3,2,3,-1,10,-6,.,.,.
COc1cc(S(=O)(=O)N2CCCCC2)ccc1NC(=O)c1ccccc1Cl,6,23,1,9,2,.,.,.
O=C(NCC1CCCO1)C1CCN(S(=O)(=O)c2cc(Cl)ccc2Cl)CC1 (centres undefined),9,9,0,-1,4,.,.,.
O=C(/C=C/c1ccc(F)cc1)N1CCN(S(=O)(=O)/C=C/c2ccccc2)CC1,95*,23,0,-24,2,89*,0,8
Cc1cccc(OCC(=O)N2CCN(C(=O)COc3ccc(Cl)cc3)CC2)c1,84*,3,-3,0,-7,50*,-1,-15
C=CCN1C(=O)C(CC(=O)Nc2ccc(OCCC)cc2)N(CCCN2CCN(Cc3ccccc3)CC2)C1=S (centres undefined),5,6,4,-47,-7,.,.,.
CC(=O)N1CCC2(CC1)CC(=O)c1cc(OCC(=O)N3CCCC3)ccc1O2,3,6,0,14,6,.,.,.
CCOc1ccc(C=NNc2ccc(S(=O)(=O)Nc3ccccc3C(=O)O)cc2[N+](=O)[O-])cc1,8,.,-9,25,24,.,.,.
COc1ccc2nc(C)cc(SCC(=O)NNC(=O)COc3ccc(C)cc3)c2c1,67*,-15,-2,18,-2,17,2,7
Cc1ccc(S(=O)(=O)NCCC(=O)N2CCCCCCC2)cc1,-2,11,7,-55,-1,.,.,.
